Screening data (PubChem BioAssay)
miR-122 sensor: blocks miR-122 activity in Huh7 sensor cells; Huh7 miR-122 Renilla luciferase sensor, 48 h; neutral wells = 0, positive control = 100; activation (reporter increase), % at 12.5 µM; 340,000 tested, 0.3% active; AID 602342;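 active = mean replicate activation score at least 90 and every replicate individually at or above 90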;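 note: higher luciferase means less miR-122 activity so hits act as miR-122 inhibitors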
CAL PDZ FP-1: human CAL PDZ-peptide interaction inhibition; Q9HD26; purified CAL PDZ, TMR-peptide fluorescence polarization, 1 h; inhibition, % at 20 µM; 330,000 tested, 0.02% active; AID 504414;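 active = highest replicate inhibition of at least 40%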;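 note: plate controls were DMSO neutral control wells for no effect and unlabeled competitor peptide control wells for full effect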
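Control set: unlabelled peptide and DMSO controls / Material: purified CerCALP PDZ construct / Timing: 1 h incubation at room temperature before polarization reading / Doses: 20 µM, one dose / Detection: fluorescence polarization (mP)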
CAL PDZ FP-2: CAL PDZ (human) peptide binding inhibition. 300,000 tested, 0.92% active. purified CAL PDZ, TMR-peptide fluorescence polarization, 1 h. inhibition, % at 24.9 µM. Q9HD26;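 active = mean inhibition of at least 30% with at least half of replicates also reaching 30%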;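 note: 0% = DMSO neutral control and 100% = excess unlabeled competitor peptide PRC23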
SR-BI DiI-HDL act: enhances SR-BI lipid uptake from DiI-HDL. CHO ldlA[mSR-BI] cells, DiI-HDL uptake fluorescence, 3 h; 100 = double the neutral-control signal. activation, % at 12.5 µM. 320,000 tested, 0.096% active;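 active = mean replicate activation of at least 60% and every replicate at or above 60%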;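 note: 0% = median plate neutral-control signal and 100% = twice that signal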
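Material – SR-BI-overexpressing, LDLR-lacking CHO cells · Medium – BSA-supplemented, HEPES-buffered Ham's F12, pH 7.4 · Doses – single concentration · Times – compound with DiI-HDL co-incubation, 3 h at 37 °C · Measured by – bottom-read fluorescence, 550/595 nm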
SR-BI DiI inh: mouse SR-BI HDL lipid transfer inhibition. ldlA[mSR-BI] CHO cells, DiI-HDL uptake fluorescence, 3 h. 320,000 tested, 0.96% active. inhibition, % at 12.5 µM;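 active = mean replicate inhibition of at least 70% and a set share of replicates each scoring 70 or more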;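 note: 0% = median of neutral control wells and 100% = median of positive control wells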
Target sequence (Q61009 whole entry, looked up): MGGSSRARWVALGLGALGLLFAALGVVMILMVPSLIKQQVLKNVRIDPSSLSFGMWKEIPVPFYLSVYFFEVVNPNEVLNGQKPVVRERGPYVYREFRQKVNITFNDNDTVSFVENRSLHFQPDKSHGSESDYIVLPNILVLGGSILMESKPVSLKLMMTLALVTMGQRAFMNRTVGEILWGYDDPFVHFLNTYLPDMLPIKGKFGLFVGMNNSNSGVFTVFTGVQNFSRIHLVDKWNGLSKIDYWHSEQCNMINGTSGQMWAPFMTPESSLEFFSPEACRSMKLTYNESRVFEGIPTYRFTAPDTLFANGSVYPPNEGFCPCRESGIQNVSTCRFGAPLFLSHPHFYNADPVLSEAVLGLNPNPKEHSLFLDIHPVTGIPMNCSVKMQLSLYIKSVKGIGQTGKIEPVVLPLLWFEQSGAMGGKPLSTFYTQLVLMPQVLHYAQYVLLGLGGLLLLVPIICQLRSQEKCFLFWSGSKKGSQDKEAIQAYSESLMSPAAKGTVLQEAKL
ARNT-TACC3 inh: disrupts binding between human ARNT and TACC3; Q9Y6A5; AlphaScreen His-ARNT PAS-B/GST-TACC3 binding, luminescence; TACC3 fragment carries E629A point mutation; inhibition, % at 9.99 µM; 390,000 tested, 0.66% active;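 active = mean inhibition of replicates at least 50% and at least half of replicates each reaching 50%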;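 note: 0% = complete ARNT plus TACC3 wells and 100% = ARNT alone without TACC3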
* = called active by the depositor; [ ] = another dose, or the depositor's remark. Shown are actives, neighbours in structure and some others; about 2.1% of the full set was active somewhere.

`Cc1cn(C(C)C)c(=O)n(-c2ccccc2)c1=O` gave miR-122 sensor 0, CAL PDZ FP-2 33*, SR-BI DiI-HDL act 9, SR-BI DiI inh -9 and ARNT-TACC3 inh 9.
`CCOc1ccc(NS(=O)(=O)c2ccc(OCC)c3ncccc23)cc1` gave miR-122 sensor 139*, CAL PDZ FP-1 -3, SR-BI DiI-HDL act 4 and SR-BI DiI inh -4.
`COc1ccc(/C=N/Nc2nc(C)cc(-c3ccccc3)n2)c(OC)c1` gave miR-122 sensor -5, CAL PDZ FP-1 1, CAL PDZ FP-2 1, SR-BI DiI-HDL act -74, SR-BI DiI inh 74* and ARNT-TACC3 inh -1.
For O=C(/C=C/c1cccc([N+](=O)[O-])c1)NCc1ccccc1 the results were CAL PDZ FP-1 -2, CAL PDZ FP-2 1, SR-BI DiI-HDL act 9, SR-BI DiI inh -9 and ARNT-TACC3 inh 1.
Screening Cc1cc(NC(=O)CSc2nnc(CNC(=O)c3cccc(C(F)(F)F)c3)o2)no1 returned miR-122 sensor 0, CAL PDZ FP-1 -2, CAL PDZ FP-2 -3, SR-BI DiI-HDL act 13, SR-BI DiI inh -13 and ARNT-TACC3 inh 46*.
Screening O=C(COC(=O)c1ccccc1)Nc1cccc(S(=O)(=O)NC2=NCCCCC2)c1 returned CAL PDZ FP-1 -2, CAL PDZ FP-2 -2, SR-BI DiI-HDL act 3, SR-BI DiI inh -3 and ARNT-TACC3 inh -9.
Screening CCOC(=O)c1[nH]cnc1N=Nc1c(O)ccc2ccccc12 returned CAL PDZ FP-1 2, CAL PDZ FP-2 -2, SR-BI DiI-HDL act -80, SR-BI DiI inh 80* and ARNT-TACC3 inh 7.
O=C(N/N=C/c1c(O)ccc2ccccc12)c1cccnc1 was read as miR-122 sensor -20, CAL PDZ FP-1 -3, CAL PDZ FP-2 -7, SR-BI DiI-HDL act -51, SR-BI DiI inh 51 and ARNT-TACC3 inh 59*.
CCOC(=O)c1csc(NC(=O)c2cc(OC)c(OC)c(OC)c2)n1 was read as miR-122 sensor -4, CAL PDZ FP-1 -1, CAL PDZ FP-2 -4, SR-BI DiI-HDL act -77, SR-BI DiI inh 77* and ARNT-TACC3 inh -1.
`COc1ccc(OC)c(/C=N/NC(=O)c2cc3c(OC)c(OC)ccc3[nH]2)c1` gave CAL PDZ FP-1 0, CAL PDZ FP-2 -2, SR-BI DiI-HDL act -72, SR-BI DiI inh 72* and ARNT-TACC3 inh 2.
For Cc1ccc(S(=O)(=O)CCC(=O)Nc2cccc(S(=O)(=O)N3CCCCCC3)c2)cc1 the results were miR-122 sensor 1, CAL PDZ FP-1 -1, CAL PDZ FP-2 32*, SR-BI DiI-HDL act 20 and SR-BI DiI inh -20.
`C[C@@H]1CCCCO[C@H](CN(C)C(=O)Nc2ccc(C(F)(F)F)cc2)[C@H](C)CN([C@H](C)CO)C(=O)c2cc(NS(=O)(=O)c3ccc(F)cc3)ccc2O1` gave miR-122 sensor 0[16.7 µM] and ARNT-TACC3 inh 5.
For N#CC(c1cccc(Cl)c1)c1ccc2c(C(F)(F)F)cc(C(F)(F)F)nc2n1 (stereo not drawn) the results were miR-122 sensor -11, CAL PDZ FP-1 1, CAL PDZ FP-2 -3, SR-BI DiI-HDL act -117, SR-BI DiI inh 117* and ARNT-TACC3 inh 37.
For COc1ccc(-c2nnc(NC(=O)c3ccc(S(=O)(=O)N(C)CC4CCCO4)cc3)o2)c(OC)c1 (stereo not drawn) the results were miR-122 sensor 65, CAL PDZ FP-1 -5, CAL PDZ FP-2 0, SR-BI DiI-HDL act -2, SR-BI DiI inh 2 and ARNT-TACC3 inh 45*.
Screening COc1cc(C)ccc1S(=O)(=O)N1CCN(C23CC4CC(CC(C4)C2)C3)CC1 returned miR-122 sensor 6, CAL PDZ FP-2 -3, SR-BI DiI-HDL act -77, SR-BI DiI inh 77* and ARNT-TACC3 inh 11.
For CCOC(=O)c1c(NC(=O)c2c(-c3ccccc3)noc2C)sc(C)c1-c1ccccc1 the results were miR-122 sensor -5, CAL PDZ FP-1 -1, CAL PDZ FP-2 -1, SR-BI DiI-HDL act -75, SR-BI DiI inh 75* and ARNT-TACC3 inh 0.
`O=C(C[C@@H]1CC[C@H]2[C@@H](COC[C@H](O)CN2CC2CCOCC2)O1)N1CCOCC1` gave miR-122 sensor 6[16.7 µM] and ARNT-TACC3 inh -21.
For CO[C@@H]1CC[C@H]2CCN(C)C(=O)CCCN(C)C(=O)c3cccc(C#N)c3OC[C@@H]1O2 the results were ARNT-TACC3 inh -4.
For COc1ccc(C(=O)Nc2nc3ccc(S(C)(=O)=O)cc3s2)cc1OC the results were CAL PDZ FP-2 0, SR-BI DiI-HDL act -78, SR-BI DiI inh 78* and ARNT-TACC3 inh -8.
For C[C@@H]1CCCCO[C@@H](CN(C)CC2CCCCC2)[C@H](C)CN([C@H](C)CO)C(=O)c2cc(NC(=O)CCC(F)(F)F)ccc2O1 the results were miR-122 sensor -5[16.7 µM] and ARNT-TACC3 inh -4.
`C[C@H](CO)N1C[C@H](C)[C@@H](CN(C)Cc2cncnc2)Oc2ncc(C#Cc3ccccn3)cc2C1=O` gave miR-122 sensor 10[16.7 µM] and ARNT-TACC3 inh 15.
`O=S(=O)(c1ccc2c(c1)CCN2)N1CCOCC1` gave CAL PDZ FP-1 -2, CAL PDZ FP-2 -4, SR-BI DiI-HDL act 13 and SR-BI DiI inh -13.
Screening COc1ccc(/C=C/C(=O)OCC(=O)N2CCCCCC2)cc1OC returned CAL PDZ FP-1 0, CAL PDZ FP-2 -8, SR-BI DiI-HDL act -12, SR-BI DiI inh 12 and ARNT-TACC3 inh -1.
For COc1ccc(OC)c(N(CC(=O)N2CCC(C)CC2)S(=O)(=O)c2ccc(OC)c(OC)c2)c1 the results were miR-122 sensor 37, CAL PDZ FP-1 -1, CAL PDZ FP-2 -1, SR-BI DiI-HDL act 15, SR-BI DiI inh -15 and ARNT-TACC3 inh -3.
Screening COCC(=O)Nc1ccc2c(c1)C(=O)N(C)[C@H]1CC[C@H](CC(=O)NCC3CC3)O[C@H]1CO2 returned miR-122 sensor 0[16.7 µM] and ARNT-TACC3 inh -5.
CS(=O)(=O)Nc1ccc2c(c1)[C@H]1C[C@@H](CC(=O)NCC(F)(F)F)O[C@@H](CO)[C@H]1O2 was read as miR-122 sensor 3[16.7 µM] and ARNT-TACC3 inh -9.
CSc1cccc(NC(=S)Nc2ccc(F)cc2)c1 was read as miR-122 sensor 41, CAL PDZ FP-1 -1, CAL PDZ FP-2 0, SR-BI DiI-HDL act -11, SR-BI DiI inh 11 and ARNT-TACC3 inh -14.
`NS(=O)(=O)c1cccc(NC(=O)COC(=O)CCC2CCCC2)c1` gave miR-122 sensor -14, CAL PDZ FP-1 0, CAL PDZ FP-2 85*, SR-BI DiI-HDL act 9, SR-BI DiI inh -9 and ARNT-TACC3 inh 1.
For Cc1ccc(S(=O)(=O)N(C)C[C@H]2Oc3ccc(NC(=O)Nc4ccc5c(c4)OCO5)cc3CC(=O)N([C@H](C)CO)C[C@@H]2C)cc1 the results were miR-122 sensor -2[16.7 µM] and ARNT-TACC3 inh 27.
